Laboratory results reported in ChEMBL document CHEMBL1781958, “Discovery of pyridone-containing imidazolines as potent and selective inhibitors of neuropeptide Y Y5 receptor” (Bioorg Med Chem, 2009).
One block for each molecule: values may come before it.

What was measured:
[1] = Volume of distribution at steady state in rhesus monkey at 1 mg/kg, po and 0.3 mg/kg, iv; type: ADME, organism-based, Macaca mulatta; details: in vivo, read-out: Vdss
Procedure, shortened: (§1)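 Pharmacokinetic parameters are the mean of n = 3 animals. Rats were dosed 1 mg/kg iv and 3 mg/kg po; rhesus monkeys 0.3 mg/kg iv and 1 mg/kg po.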

[2] = Drug level in anesthetized Beagle dog plasma at 1 mg/kg, iv infused over 10 mins measured immediately after end of dosing; type: ADME, organism-based, Canis lupus familiaris; set-up: dose 1 mg/kg, route intravenous
Procedure, shortened: (§2)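 Dogs were anesthetized and, after surgery, stabilized at least 1 h before baseline readings. Doses of 1, 2 and 5 mg/kg were infused iv over 10 min each (cumulative 1, 3, 8 mg/kg). QTc, MAP, LVSP, CO, HR and LV dp/dt_max were read at 0, 10 and 20 min as maximum % change from baseline. Plasma was sampled at the end of each dosing period; n = 3.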

[3] = Drug level in anesthetized Beagle dog plasma at 2 mg/kg, iv infused over 10 mins measured immediately after end of dosing; type: ADME, organism-based, Canis lupus familiaris; set-up: dose 2 mg/kg, route intravenous; procedure, shortened: as §2
[4] = AUC (0 to infinity) in rhesus monkey at 1 mg/kg, po; type: ADME, organism-based, Macaca mulatta; set-up: time infinity, dose 1 mg/kg, route oral; details: plasma
Procedure, shortened: (§3)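 PK in rats (oral 3 mg/kg, iv 1 mg/kg) and rhesus monkeys (oral 1 mg/kg, iv 0.3 mg/kg); values are means of n = 3.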

[5] = AUC (0 to infinity) in Sprague-Dawley rat at 3 mg/kg, po; type: ADME, organism-based; set-up: time infinity, dose 3 mg/kg, route oral; details: plasma; procedure, shortened: as §3
[6] = Drug level in mdr1a deficient CF1 mouse plasma at 10 mg/kg, po after 2 hrs; type: ADME, organism-based; set-up: dose 10 mg/kg, route oral
Procedure, shortened: (§4)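 CF-1 mice, mdr1a (−/−) and (+/+), dosed orally at 10 mg/kg; brain and plasma concentrations taken 2 h after dosing; mean of n = 3.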

[7] = Cmax in rhesus monkey at 1 mg/kg, po and 0.3 mg/kg, iv; type: ADME, organism-based, Macaca mulatta; details: in vivo; procedure, shortened: as §3
[8] = Ratio of drug level in brain to plasma in mdr1a deficient CF1 mouse at 10 mg/kg, po after 2 hrs; type: ADME, organism-based; set-up: dose 10 mg/kg, route oral; details: read-out: BPR
Procedure, shortened: (§5)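 P-gp-deficient mdr1a (−/−) and wild-type mdr1a (+/+) CF-1 mice were dosed orally at 10 mg/kg. Brain (nmol/g) and plasma levels were taken 2 h post-dose, n = 3. The ratio was calculated from the mean values.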

[9] = test system: Brain; experiment: Drug level in mdr1a expressing wild type CF1 mouse brain at 10 mg/kg, po after 2 hrs; type: ADME, organism-based; set-up: dose 10 mg/kg, route oral; details: in vivo; procedure, shortened: as §4
[10] = Ratio of drug level in brain to plasma in mdr1a expressing wild type CF1 mouse at 10 mg/kg, po after 2 hrs; type: ADME, organism-based; set-up: dose 10 mg/kg, route oral; details: read-out: BPR; procedure, shortened: as §5
[11] = Drug level in Sprague-Dawley rat plasma at 10 mg/kg, po after 2 hrs; type: ADME, organism-based; set-up: dose 10 mg/kg, route oral
Procedure, shortened: (§6)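 SD rats dosed orally at 10 mg/kg; brain (nmol/g) and plasma levels measured 2 h later.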

[12] = test system: Brain; experiment: Drug level in mdr1a deficient CF1 mouse brain at 10 mg/kg, po after 2 hrs; type: ADME, organism-based; set-up: dose 10 mg/kg, route oral; details: in vivo; procedure, shortened: as §4
[13] = Bioavailability in Sprague-Dawley rat at 3 mg/kg, po and 1 mg/kg, iv; type: ADME, organism-based; details: in vivo; procedure, shortened: as §3
[14] = Drug level in mdr1a expressing wild type CF1 mouse plasma at 10 mg/kg, po after 2 hrs; type: ADME, organism-based; set-up: dose 10 mg/kg, route oral; procedure, shortened: as §4
[15] = Bioavailability in rhesus monkey at 1 mg/kg, po and 0.3 mg/kg, iv; type: ADME, organism-based, Macaca mulatta; details: in vivo
[16] = Drug level in anesthetized Beagle dog plasma at 5 mg/kg, iv infused over 10 mins measured immediately after end of dosing; type: ADME, organism-based, Canis lupus familiaris; set-up: dose 5 mg/kg, route intravenous; procedure, shortened: as §2
[17] = Volume of distribution at steady state in Sprague-Dawley rat at 3 mg/kg, po and 1 mg/kg, iv; type: ADME, organism-based; details: in vivo, read-out: Vdss; procedure, shortened: as §1
[18] = Ratio of drug level in brain to plasma of Sprague-Dawley rat at 10 mg/kg, po after 2 hrs; type: ADME, organism-based; set-up: dose 10 mg/kg, route oral; details: read-out: BPR
Procedure, shortened: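 Sprague-Dawley rats were dosed orally at 10 mg/kg. Brain (nmol/g) and plasma concentrations were measured 2 h later, and the brain-to-plasma ratio was taken from these.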

[19] = Cmax in Sprague-Dawley rat at 3 mg/kg, po and 1 mg/kg, iv; type: ADME, organism-based; details: in vivo; procedure, shortened: as §3
[20] = test system: Brain; experiment: Drug level in Sprague-Dawley rat brain at 10 mg/kg, po after 2 hrs; type: ADME, organism-based; set-up: dose 10 mg/kg, route oral; details: in vivo; procedure, shortened: as §6
[21] = Drug level in anesthetized Sprague-Dawley rat plasma at 5 mg/kg, iv after 3 mins; type: ADME, organism-based; set-up: dose 5 mg/kg, route intravenous
Procedure, shortened: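 Male SD rats under inactin (100 mg/kg). Femoral artery catheter for pressure, femoral vein for dosing, left ventricular catheter via the carotid for LVP; LV dp/dt_max derived from LVP. Vehicle (60% propylene glycol/water, 1 mL/kg) given first, compound 45 min later. Values are % change from baseline at 3 min after 5 mg/kg iv, with blood drawn at 3 min; n = 2–3.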

Vd [1]: 3.8 L/kg
concentration at 10 min [2]: 7.7 µM
concentration at 10 min [3]: 14.3 µM
AUC(0-inf) [4]: 11 µM·h
AUC(0-inf) [5]: 4.8 µM·h
concentration at 2 h [6]: 7.01 µM
Cmax [7]: 640 nM
Kp at 2 h [8]: 2.05
Drug uptake [9]: 4 nmol/g
Kp at 2 h [10]: 0.48
concentration at 2 h [11]: 2200 nM
Drug uptake [12]: 14.8 nmol/g
bioavailability [13]: 92%
concentration at 2 h [14]: 8.36 µM
bioavailability [15]: 92%
concentration at 10 min [16]: 26.9 µM
Vd [17]: 2.6 L/kg
Kp at 2 h [18]: 0.42
Cmax [19]: 1100 nM
Drug uptake [20]: 0.91 nmol/g
Structure (SMILES): C[C@@H]1NC(c2ccc(=O)n(C(F)F)c2)=N[C@@]1(c1ccc(F)cc1)c1ccc(F)nc1

concentration at 0.05 h [21]: 6.3 µM
Structure (SMILES): C[C@@H]1NC(c2cc(C#N)ccn2)=N[C@@]1(c1ccc(F)cc1)c1ccc(F)nc1

concentration at 0.05 h [21]: 4.9 µM
Structure (SMILES): C[C@@H]1NC(c2cccc(S(N)(=O)=O)c2)=N[C@@]1(c1ccc(F)cc1)c1ccc(F)nc1

concentration at 0.05 h [21]: 5.3 µM
Structure (SMILES): C[C@@H]1NC(c2cccc(=O)[nH]2)=N[C@@]1(c1ccc(F)cc1)c1ccc(F)nc1

concentration at 0.05 h [21]: 2.6 µM
Structure (SMILES): C[C@@H]1NC(c2cccc(O)n2)=NC1(c1ccc(F)cc1)c1ccc(F)cc1

concentration at 0.05 h [21]: 4.3 µM
Structure (SMILES): C[C@@H]1NC(c2ccnc(C#N)c2)=N[C@@]1(c1ccc(F)cc1)c1ccc(F)nc1

concentration at 0.05 h [21]: 5.1 µM
Structure (SMILES): C[C@@H]1NC(c2cnccn2)=N[C@@]1(c1ccc(F)cc1)c1ccc(F)nc1
